Measured values published in PubChem BioAssay.
Calls of active or inactive are those of the source.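 The calls were made as follows, unless noted: active = potentiation averaged over duplicate wells exceeding buffer-only control mean by more than 3 SD; inactive = the rest.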

tested on: not listed separately; experiment: nonspecific flux increase, KCNQ1-free cells – parental CHO cells, counter-screen for KCNQ1 potentiator project (AID 493006;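 active = duplicate-averaged activation above buffer control mean plus 5 SD of those controls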); conditions: parental CHO-K1 cells, FluxOR thallium flux, at 10 µM; active compounds read high
How it was run: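 Assay system: Untransfected host CHO-K1 cells with FluxOR thallium dye | Probe or stimulus: Potassium/thallium depolarization pulse | Schedule: Overnight 37 °C plating, 90 min RT dye, 20 min compound | Detection: Kinetic thallium-flux fluorescence | Read-out: Max-minus-min fluorescence over baseline, percent of buffer-to-R-L3 span | Benchmarks: Low control buffer, high control R-L3 activator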

| SMILES | outcome | activation |
| --- | --- | --- |
| Cc1ccccc1-c1nc(Cc2ccc(Cl)cc2)no1 | inactive | – |
| CCC(O)C1CCN(Cc2cn(Cc3ccccc3)nc2-c2cc3ccccc3o2)CC1 (configuration not stated) | – | 170% (active) |
| CCOc1ccccc1NC(=O)C(=O)CC(=O)c1ccc(OC)cc1 | – | 164% (active) |
| Cc1cc(/C=N/NC(=O)c2cccs2)c(C)n1-c1ccccc1 | inactive | – |
| O=C(NC(=S)N1CCN(Cc2ccc3c(c2)OCO3)CC1)c1cccc(Br)c1 | – | 314% (active) |
| Cc1ccc(C(=O)NC(=S)N(C)Cc2ccccc2)cc1 | – | 146% (active) |
| S=c1[nH]nc(CSc2nc3ccccc3s2)n1C1CCCCC1 | – | 142% (active) |
| CN1C(=O)/C(=N\OC(=O)c2cccc3ccccc23)c2ccccc21 | inactive | – |
| CS(=O)(=O)c1ccc(C(=O)OCc2nnc(-c3ccc(Cl)cc3)o2)cc1[N+](=O)[O-] | inactive | – |
| CCC1(c2ccc(Cl)cc2)NC(=S)N(c2ccccc2)N1 (configuration not stated) | – | 405% (active) |
| CC1=C(C)/C(=N\OS(=O)(=O)c2ccccc2)C=CC1=O | inactive | – |
| C=CCn1c(=S)[nH]c2sc3c(c2c1=O)CCCC3 | – | 294% (active) |
| CSc1nnc(-c2ccccc2)o1 | inactive | – |
| Cc1ccc(Cl)cc1NC(=S)N/N=C/c1cccc2ccccc12 | inactive | – |
| Cc1cc(C)n(CCNS(=O)(=O)c2ccccc2)n1 | inactive | – |
| CCN1C(=O)/C(=C/c2ccc(OCc3ccc(C(=O)O)cc3)c(Cl)c2)NC1=S | – | 136% (active) |
| O=C(NC(=S)Nc1ccccc1N1CCOCC1)c1cccc([N+](=O)[O-])c1 | inactive | – |
| CCc1ccc2c(c1)c(N=NC1=NC(=O)CS1)c(O)n2C | – | 162% (active) |
| O=C(NC(=S)Nc1cccnc1)c1cc2ccccc2o1 | – | 184% (active) |
| CC(C)(C)NC(=O)CN(C(=O)CNC(=O)c1cccs1)c1ccc2c(c1)OCCO2 | inactive | – |
| CCc1ccc(/C=N/NC(=O)Cc2cccn2C)cc1 | inactive | – |
| O=C(Nc1nnc(-c2ccc3c(c2)CCCC3)o1)c1ccccc1Cl | – | 184% (active) |

molecular target: Potassium voltage-gated channel subfamily KQT member 1 (Homo sapiens) (UniProt P51787); experiment: enhancement of KCNQ1 channel thallium flux – FluxOR thallium flux, CHO cells, duplicates, confirmation (AID 493007); conditions: KCNQ1 cell line, FluxOR thallium flux fluorescence, at 10 µM; active compounds read high, % of reference activator effect, buffer zero;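 as to outcome: cells depolarized by a potassium plus thallium sulfate stimulus after compound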
How it was run: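 Material: KCNQ1-expressing CHO cell line; Incubation: FluxOR dye loading 90 min, compound exposure 20 min, room temperature; Detection: FluxOR Tl+ flux fluorescence, 10 s baseline plus 110 s recording; Read-out: percent activation between buffer and R-L3 responses; Control set: buffer-only wells as 0% and R-L3 activator as 100%; Replication: duplicate wells per compound.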

Chain of Potassium voltage-gated channel subfamily KQT member 1 (Homo sapiens) (P51787 whole entry, looked up): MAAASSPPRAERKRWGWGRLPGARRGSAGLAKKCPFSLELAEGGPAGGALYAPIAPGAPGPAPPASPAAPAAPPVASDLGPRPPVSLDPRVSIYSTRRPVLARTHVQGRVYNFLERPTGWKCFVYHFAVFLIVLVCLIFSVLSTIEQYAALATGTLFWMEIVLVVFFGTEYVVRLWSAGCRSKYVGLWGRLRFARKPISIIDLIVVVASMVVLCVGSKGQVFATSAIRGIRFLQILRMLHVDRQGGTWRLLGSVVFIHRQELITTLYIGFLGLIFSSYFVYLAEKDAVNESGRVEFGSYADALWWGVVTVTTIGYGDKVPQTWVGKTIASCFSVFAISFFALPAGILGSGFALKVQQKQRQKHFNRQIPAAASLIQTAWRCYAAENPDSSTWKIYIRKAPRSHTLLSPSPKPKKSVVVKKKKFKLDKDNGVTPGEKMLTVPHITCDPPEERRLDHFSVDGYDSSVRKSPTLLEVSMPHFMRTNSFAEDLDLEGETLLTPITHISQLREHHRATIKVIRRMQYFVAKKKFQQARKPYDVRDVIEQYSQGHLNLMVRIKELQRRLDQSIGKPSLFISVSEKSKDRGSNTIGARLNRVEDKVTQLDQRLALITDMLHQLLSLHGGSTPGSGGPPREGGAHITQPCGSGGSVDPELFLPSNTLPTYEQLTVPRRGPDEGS

| SMILES | potentiation | outcome |
| --- | --- | --- |
| Cc1nn(C)c(C(=O)NC(=S)Nc2ccc([N+](=O)[O-])cc2)c1Cl | 72% (active) | – |
| O=C(Nc1cc([N+](=O)[O-])ccc1N1CCCC1)c1cccs1 | – | inactive |
| Fc1ccc(/C=N/NC(=S)Nc2ccc(Cl)cc2)cc1F | – | inactive |
| Cc1ccc(NC2=C(NC(=O)c3ccccc3)C(=O)c3ccccc3C2=O)cc1Cl | – | inactive |
| CCCC(=O)n1nc(-c2ccccc2)nc1N | – | inactive |
| O=C(NC(=S)N1CCN(c2ccccc2)CC1)c1ccccc1 | 71% (active) | – |
| N#C/C=C1/NC(=O)c2ccccc2S1 | 22.5% (active) | – |
| COc1ccc(CN(C)CC(=O)Nc2ccc(Cl)cc2C(F)(F)F)c(OC)c1 | 37.5% (active) | – |
| CCN(CC)C(=S)NC(=O)c1ccc(OC)c(Br)c1 | 63.5% (active) | – |
| Cc1cc(/C=C2\C(=N)N3N=C(C(C)C)SC3=NC2=O)c(C)n1Cc1ccccc1 | – | inactive |
| CCOC(=O)C1=NN(C(=O)c2ccc(OC)cc2)C(O)(c2ccc(Cl)cc2)C1 (configuration not stated) | 136% (active) | – |
| CC(CCc1ccccc1)NC(=O)c1ccccc1C(=O)O (configuration not stated) | – | inactive |
| CSc1nc(C)c2c(n1)N(c1ccc(C(C)C)cc1)CC2 | – | inactive |
| CC(/C=C1\SC(=S)N(NS(=O)(=O)c2ccccc2)C1=O)=C\c1ccccc1 | 157% (active) | – |
| CCOC(=O)Cc1cc(=O)n2[nH]c(C)c(-c3ccc(Cl)cc3)c2n1 | – | inactive |
| Cc1[nH]n2c(=O)cc(C(C)(C)C)nc2c1-c1ccccc1 | 33.5% (active) | – |
| COc1cccc(/C=N/n2c(-c3cccs3)n[nH]c2=S)c1 | 160% (active) | – |
| CCOc1ccccc1NC(=O)CCC(=O)Nc1ccccc1OCC | – | inactive |
| Cc1ccccc1-c1nc(Cc2ccc(Cl)cc2)no1 | – | inactive |
| CCC(O)C1CCN(Cc2cn(Cc3ccccc3)nc2-c2cc3ccccc3o2)CC1 (configuration not stated) | 75% (active) | – |

| SMILES | potentiation | outcome |
| --- | --- | --- |
| CCOc1ccccc1NC(=O)C(=O)CC(=O)c1ccc(OC)cc1 | 64.5% (active) | – |
| Cc1cc(/C=N/NC(=O)c2cccs2)c(C)n1-c1ccccc1 | – | inactive |
| O=C(NC(=S)N1CCN(Cc2ccc3c(c2)OCO3)CC1)c1cccc(Br)c1 | 123% (active) | – |
| Cc1ccc(C(=O)NC(=S)N(C)Cc2ccccc2)cc1 | 46% (active) | – |
| S=c1[nH]nc(CSc2nc3ccccc3s2)n1C1CCCCC1 | 31% (active) | – |
| CN1C(=O)/C(=N\OC(=O)c2cccc3ccccc23)c2ccccc21 | – | inactive |
| CS(=O)(=O)c1ccc(C(=O)OCc2nnc(-c3ccc(Cl)cc3)o2)cc1[N+](=O)[O-] | 30.5% (active) | – |
| CCC1(c2ccc(Cl)cc2)NC(=S)N(c2ccccc2)N1 (configuration not stated) | 150% (active) | – |
| CC1=C(C)/C(=N\OS(=O)(=O)c2ccccc2)C=CC1=O | – | inactive |
| C=CCn1c(=S)[nH]c2sc3c(c2c1=O)CCCC3 | 97% (active) | – |
| CSc1nnc(-c2ccccc2)o1 | – | inactive |
| Cc1ccc(Cl)cc1NC(=S)N/N=C/c1cccc2ccccc12 | 32% (active) | – |
| Cc1cc(C)n(CCNS(=O)(=O)c2ccccc2)n1 | – | inactive |
| CCN1C(=O)/C(=C/c2ccc(OCc3ccc(C(=O)O)cc3)c(Cl)c2)NC1=S | – | inactive |
| O=C(NC(=S)Nc1ccccc1N1CCOCC1)c1cccc([N+](=O)[O-])c1 | – | inactive |
| CCc1ccc2c(c1)c(N=NC1=NC(=O)CS1)c(O)n2C | 30% (active) | – |
| O=C(NC(=S)Nc1cccnc1)c1cc2ccccc2o1 | 35% (active) | – |
| CC(C)(C)NC(=O)CN(C(=O)CNC(=O)c1cccs1)c1ccc2c(c1)OCCO2 | – | inactive |
| CCc1ccc(/C=N/NC(=O)Cc2cccn2C)cc1 | – | inactive |
| O=C(Nc1nnc(-c2ccc3c(c2)CCCC3)o1)c1ccccc1Cl | 83% (active) | – |
